ChEMBL document CHEMBL1134779, “Synthesis and characterization of the antitumor activities of analogues of meridine, a marine pyridoacridine alkaloid” (J Med Chem, 2001)

Legend:
[1] = tested on: T47D; test: In vitro inhibition of T-47D (human breast cancer) cell growth.; type: functional, cell-based
Outline: (§1)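 Human cancer lines from ATCC, grown at 37 °C in sealed dishes in Eagle's MEM with 5% FCS. Cells were seeded at 40000 cells/mL and plated for 24 h before drug exposure. Six concentrations from 10^-5 to 10^-10 M were tested. Growth was read by MTT reduction to formazan at 570 nm (reference 630 nm), in sextuplicate. IC50 is the concentration giving 50% growth reduction versus control.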

[2] = tested on: A549; test: In vitro inhibition of A549 (human lung cancer) cell growth.; type: functional, cell-based; outline: as §1
[3] = tested on: U-87 MG; test: In vitro inhibition of U-87 MG (human glioblastoma) cell growth.; type: functional, cell-based, U-87MG ATCC; outline: as §1
[4] = tested on: U373 MG; test: In vitro inhibition of U-373 MG (human glioblastoma) cell growth.; type: functional, cell-based, U-373MG ATCC; outline: as §1
[5] = tested on: A-427; test: In vitro inhibition of A-427 (human lung cancer) cell growth.; type: functional, cell-based; outline: as §1
[6] = tested on: PC-3; test: In vitro inhibition of PC-3 (human prostate cancer) cell growth.; type: functional, cell-based; outline: as §1
[7] = tested on: J82; test: In vitro inhibition of J82 (human bladder cancer) cell growth.; type: functional, cell-based; outline: as §1
[8] = tested on: MCF7; test: In vitro inhibition of MCF-7 (human breast cancer) cell growth.; type: functional, cell-based; outline: as §1
[9] = tested on: SW1088 (human); test: In vitro inhibition of SW1088 (human astrocytoma) cell growth.
[10] = tested on: HCT-15; test: In vitro inhibition of HCT-15 (human colon cancer) cell growth.; type: functional, cell-based; outline: as §1
[11] = tested on: LoVo; test: In vitro inhibition of LoVo (human colon cancer) cell growth.; type: functional, cell-based; outline: as §1
[12] = In vitro inhibition of T24 (human bladder cancer) cell growth.; type: functional, cell-based; conditions: T-24; outline: as §1
[13] = tested on: T47D; test: Ctotoxic related antitumor activity against human cancer cell lines T-47 D; type: functional, cell-based; outline: as §1

| Structure (SMILES) | IC50 [1] [nM] | IC50 [2] [nM] | IC50 [3] [nM] | IC50 [4] [nM] | IC50 [5] [nM] | IC50 [6] [nM] | IC50 [7] [nM] | IC50 [8] [nM] | IC50 [9] [nM] | IC50 [10] [nM] | IC50 [11] [nM] | IC50 [12] [nM] | IC50 [13] [nM] |
| --- | --- | --- | --- | --- | --- | --- | --- | --- | --- | --- | --- | --- | --- |
| O=C1c2nccc(Cl)c2C(=O)c2c(-c3ccccc3NC(=O)C(F)(F)F)ccnc21 | 2100 | 70 | 50 | 90 | 600 | 900 | 3300 | 60 | 3800 | 10 | 60 | 200 | – |
| O=C1c2nc(O)ccc2C(=O)c2c(-c3ccccc3NC(=O)C(F)(F)F)ccnc21 | 200 | 50 | 40 | 40 | 40 | 900 | 2100 | 30 | 60 | 60 | 40 | 50 | – |
| CCOC(=O)c1cnc2c(c1)-c1nc3ccccc3c3ccnc(c13)C2=O | 2900 | 80 | 70 | 700 | 800 | 5700 | 5200 | 700 | 2800 | 200 | 700 | 900 | – |
| O=C1c2ncccc2C(=O)c2c(-c3ccccc3NC(=O)C(F)(F)F)ccnc21 | 50 | 6 | 0.9 | 5 | 30 | 60 | 60 | 6 | 60 | 8 | 7 | 200 | – |
| O=C1c2nccc(Cl)c2C(=O)c2c(-c3ccccc3[N+](=O)[O-])ccnc21 | 800 | 900 | 2000 | 4800 | 3500 | 5000 | 500 | 1800 | 5400 | 2800 | 3900 | 5500 | – |
| O=C1c2nccc(O)c2C(=O)c2c(-c3ccccc3[N+](=O)[O-])ccnc21 | 4500 | 2300 | 800 | 4000 | 1200 | 7300 | 5300 | 3900 | 2900 | 3500 | 2900 | 2300 | – |
| Nc1ccnc2c1C(=O)c1c(-c3ccccc3[N+](=O)[O-])ccnc1C2=O | 5500 | 600 | 2700 | 3100 | 5500 | 5100 | 3000 | 3100 | 4800 | 500 | 5700 | 3600 | – |
| O=C1c2nccc(Br)c2-c2nc3ccccc3c3ccnc1c23 | 4400 | 3300 | 700 | 900 | 700 | 4900 | 9000 | 1100 | 3000 | 3600 | 800 | 700 | – |
| CN(C)c1ccnc2c1-c1nc3ccccc3c3ccnc(c13)C2=O | 500 | 60 | 50 | 80 | 60 | 600 | 1300 | 80 | 100 | 70 | 80 | 200 | – |
| COc1ccnc2c1C(=O)c1c(-c3ccccc3[N+](=O)[O-])ccnc1C2=O | 5100 | 20 | 9 | 30 | 700 | 3100 | 400 | 50 | 3900 | 90 | 50 | 20 | – |
| O=C1c2nccc(-c3ccccc3NC(=O)C(F)(F)F)c2C(=O)c2c([N+](=O)[O-])ccnc21 | 4300 | 900 | 4700 | 900 | 4500 | 600 | 3900 | 700 | 6000 | 600 | 900 | 5400 | – |
| Nc1ccnc2c1C(=O)c1c(-c3ccccc3NC(=O)C(F)(F)F)ccnc1C2=O | 1200 | 600 | 300 | 900 | 500 | 600 | 2700 | 800 | 800 | 600 | 700 | 700 | – |
| O=C1c2nccc(Cl)c2-c2nc3ccccc3c3ccnc1c23 | 2700 | 7 | 20 | 100 | 900 | 500 | 90 | 80 | 4300 | 100 | 50 | 90 | – |
| COc1ccnc2c1-c1nc3ccccc3c3ccnc(c13)C2=O | 30 | 0.3 | < 0.1 | < 0.1 | 5 | 60 | 0.9 | < 0.1 | 60 | 2 | 0.3 | 6 | – |
| O=C1c2ncccc2-c2nc3ccccc3c3ccnc1c23 | 10 | 20 | < 0.1 | 0.7 | 0.8 | 40 | 7 | 0.9 | 60 | 5 | 20 | < 0.1 | – |
| Nc1ccnc2c1-c1nc3ccccc3c3ccnc(c13)C2=O | 600 | 80 | 70 | 100 | 60 | 500 | 700 | 90 | 80 | 300 | 90 | 70 | – |
| COc1ccnc2c1C(=O)c1c(-c3ccccc3NC(=O)C(F)(F)F)ccnc1C2=O | 30 | < 0.1 | < 0.1 | < 0.1 | 50 | 50 | 0.9 | 0.3 | 50 | 2 | 0.1 | 7 | – |
| O=C1c2nccc([N+](=O)[O-])c2-c2nc3ccccc3c3ccnc1c23 | 600 | 800 | 70 | 90 | 2400 | 4200 | 500 | 70 | 5500 | 600 | 90 | 700 | – |
| CC(=O)Nc1ccnc2c1C(=O)c1c(-c3ccccc3NC(=O)C(F)(F)F)ccnc1C2=O | 300 | 70 | 60 | 90 | 60 | 2700 | 3500 | 90 | 90 | 90 | 70 | 400 | – |
| CN(C)c1ccnc2c1C(=O)c1c(-c3ccccc3NC(=O)C(F)(F)F)ccnc1C2=O | 700 | 60 | 60 | 300 | 70 | 600 | 2000 | 100 | 400 | 200 | 100 | 300 | – |
| CCOC(=O)c1cnc2c(c1)C(=O)c1c(-c3ccccc3NC(=O)C(F)(F)F)ccnc1C2=O | – | 90 | 80 | 400 | 600 | 1300 | 5200 | 500 | 800 | 100 | 800 | 600 | 2600 |
| O=C1c2nccc(O)c2-c2nc3ccccc3c3ccnc1c23 [MERIDINE] | 70 | 80 | 100 | 100 | 200 | 500 | 8200 | 90 | 2000 | 200 | 70 | 50 | – |
